Measurements from PubChem BioAssay AID465 (The Scripps Research Institute Molecular Screening Center, 2006).
About 130 (0.21%) of roughly 62,000 compounds were called active.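 Rule for the calls: active = inhibition above the mean of all tested compounds plus 3 SD (cut at about 40% in these data); inactive = the rest.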 The entries come from a sample that favours actives as a whole.

Experiment: lowered NF-kB luciferase signal in HEK293 cells – cell-based, HEK-293 luciferase reporter, PMA/ionomycin, luminescence, antigen receptor NF-kB inhibitor project, primary screen (AID 465);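 note: 0% = stimulated DMSO wells and 100% = 10 µM reference inhibitor 5653914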
Conditions: HEK-293 NF-kB luciferase reporter, at 3 µM, active compounds read high
In short: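 Signal: luciferase luminescence; Material: HEK-293 cells with stable firefly luciferase reporter driven by four HIV NF-kB elements; Probe or stimulus: PMA with ionomycin; Replication: tested once; Times: 1 h compound pretreatment, then 16 h stimulation at 37 °C, 5% CO2; Benchmarks: DMSO and 10 µM reference inhibitor; Evaluation: per-plate % inhibition versus controls.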

inhibition, active:
COc1cccc2c(C)c(C(=O)O)[nH]c12 48.7%
Cn1c(=O)n(C)c2cc(C(=O)Nc3ccc4c(c3)OCO4)ccc21 40.7%
CCNC(=O)CCc1nc(-c2ccc(C(C)(C)C)cc2)no1 79.1%
Cc1cccc2cc(CN(Cc3cccs3)C(c3nnnn3C3CCCC3)C(C)C)c(=O)[nH]c12 (stereo not given) 42%

inhibition, inactive:
CCCn1c(SCC(=O)Nc2cccc(C(=O)OCC)c2)nnc1-c1ccoc1C -4.2%
COc1ccc(C(=O)Nc2ccc3c(c2)OCO3)cc1OC -6.2%
CCCS(=O)(=O)C(=C1Nc2ccccc2N1)S(=O)(=O)CCC 3.3%
CCOc1ncccc1C(=O)OCc1cn2cc(Cl)ccc2n1 7.4%
CCCCN(C)Cc1c(C)[nH]c2ccc(Cl)cc2c1=O 9.1%
Cc1ccc(NC(=O)CN2CCC3(O)CCCCC3C2c2ccc3c(c2)OCO3)c(C)c1 (stereo not given) 0.9%
CC(=O)c1c(C)n([O-])c2ccccc2[n+]1=O 12.7%
CCOC(=O)c1cc(C)sc1NC(=O)C1CCC1 0.1%
CCC(c1nnnn1C1CCCC1)N(Cc1cccs1)Cc1cc2cccc(C)c2[nH]c1=O (stereo not given) 1.1%
Cc1nc2ccc(S(=O)(=O)NCC(=O)O)cc2s1 -0.6%
COc1ccc2c(Cl)c(-c3nnco3)sc2c1 26.5%
CCCn1cc(SCC(N)=O)c2ccccc21 2.8%
CCc1c(C)nc2cc(-c3cccs3)[nH]n2c1=O 0.4%
CCCOC(=O)Cc1c(O)c2ccccc2[nH]c1=O 6.5%
Cn1c(=O)c2c(nc(SCCNS(=O)(=O)c3ccccc3)n2C)n(C)c1=O 11.9%
CC1=CC(C)(C)N(C(=O)CSc2nccn2C)c2cc(C)ccc21 0%
CC(=O)OC(C(=O)NCCc1ccccc1)c1cccnc1 (stereo not given) 15.3%
CCc1cc(=O)oc2cc(OCC(=O)N3CCCc4ccccc43)ccc12 12.9%
COc1ccc(-c2nnn(CC(=O)N(CCO)C(C(=O)NC3CCCC3)c3ccc(F)cc3)n2)cc1 (stereo not given) 24%
O=C(Nn1cnc2ccccc2c1=O)c1ccc(F)cc1Cl -16.4%
CCCCNc1nc2ccccc2nc1NS(=O)(=O)c1cccs1 3.3%
Nc1ccc(SCCN2C(=O)c3ccccc3C2=O)cc1 6.7%
CC(=O)Nc1ccc(S(=O)(=O)N2CCCC2C(=O)O)cc1 (stereo not given) 6.9%
CCC1Oc2ccc(Cl)cc2N(CC(=O)O)C1=O (stereo not given) 10.2%
Nc1ccc(-n2nncc2-c2ccco2)cc1 4%
CC(CCO)Nc1nc2c([nH]1)c(=O)n(C)c(=O)n2C (stereo not given) 22.2%
CNC(=O)c1nnn(-c2ccccc2)c1C(=O)NC 14%
C=CCc1cccc2cc(C(=O)N3CCN(C(=O)OCC)CC3)c(=O)oc12 -6.7%
CCC(=O)Nc1ccccc1C(=O)N1CCN(Cc2ccccc2)CC1 9.5%
CCOC(=O)N1CCN(C(=O)CN(c2ccc(C)c(C)c2)S(=O)(=O)c2ccccc2)CC1 10.2%
COc1ccccc1NC(=O)CN1CCN(S(=O)(=O)c2ccc(Br)cc2)CC1 4.2%
Cc1ccnc(N2CCN(C(=O)CSc3nc4ccccc4nc3N3CCCCC3)CC2)c1 5.5%
CC(C)(C)NC(=O)Cn1nnc(-c2ccccc2Cl)n1 -10.7%
Fc1ccc(Cn2nnnc2C(c2cccs2)N2CCCCCC2)cc1 (stereo not given) 9.2%
Cc1cc(=O)oc(C)c1C(=O)NCc1ccc(F)cc1 4.5%
COC(=O)c1ccccc1NC(=O)c1ccccc1NS(C)(=O)=O 14.9%
Cc1cc(Cl)c(S(=O)(=O)NCCC(=O)O)cc1OCC(N)=O 1.4%
CC(Sc1nncn1C)C(=O)Nc1ccccc1-c1ccccc1 (stereo not given) 14.4%
CC(Sc1nncs1)C(=O)NCc1ccc2c(c1)OCO2 (stereo not given) -5.2%
O=c1ccc2cc(S(=O)(=O)N3CCN(c4ccccc4)CC3)ccc2o1 10.7%
CCCC(CCC(=O)OC)(C(=O)OCC)c1csc(N)n1 (stereo not given) 2.1%
N#CC1=C(N)OC2=C(C(=O)CCC2)C1C1CC=CCC1 (stereo not given) 16.6%
Cc1ccsc1C(=O)OCC(=O)c1cc2ccccc2o1 3.8%
Cc1noc(/C=C/N(C)C)c1S(=O)(=O)N1CCCC(C(=O)NCc2ccco2)C1 (stereo not given) 5%
CCN(CC)C(=O)N1CCN(C(=O)c2ccc(C)cn2)CC1 4.3%
Cc1ccc(-c2cc(C(F)(F)F)n3nc(C(=O)N4CCCC4)cc3n2)cc1 13.3%
CCCCC(=O)Nc1cc(C)c2c(=O)oc3ccccc3c2n1 2.7%
Cc1c(C(=O)N2CC(C)OC(C)C2)sc2nc(-c3ccccc3)cn12 (stereo not given) -1.4%
CCCCOc1ccc(-c2ncc(C(=O)OCC)c(N)n2)cc1 5.2%
Cc1nnc(Sc2nc3c(c(=O)[nH]c(=O)n3C)n2Cc2ccccc2)s1 -1.3%
Cc1ccn2cc(C(=O)NC3CCN(Cc4ccccc4)CC3)nc2c1 6.4%
O=C(O)CCCC(=O)Nc1ccccc1-n1ccnc1 -1.2%
Cc1nc(C)c(C(=O)Nc2ccc(C)c(F)c2)o1 19.9%
CCn1cc(C(=O)NC2CCCCCC2)c(=O)c2cc(S(=O)(=O)N3CCCCC3)ccc21 20.8%
Cc1cccc(NC(=O)c2ccc3ccccc3n2)n1 -33.4%
N#CCCn1cnc2ccccc21 13.5%
O=C(Nc1cccc2c1CCCC2)C1CCN(C(=O)NC2CCCCC2)CC1 16.4%
O=C(CSC1=NCCS1)Nc1nc(-c2ccccc2)cs1 -2.2%
Cc1nn(-c2ccccc2)c(C)c1C(=O)OCC(=O)NC(=O)NC1CCCCC1 8.4%
O=C(NCCCN1CCN(C2CCCCC2)CC1)Nc1ccccc1C(F)(F)F 7.8%
NC(=O)C1CC=CCC1C(=O)OCC(Cl)=C(Cl)Cl (stereo not given) 0.1%
Cc1ccccc1CSCC(=O)NC(=O)NC(C)(C)C -1.2%
Cc1cc(C)c(S(=O)(=O)NCCCN2CCOCC2)cc1Br 11.3%
COc1cccc(NS(=O)(=O)c2ccc3[nH]cc(C(=O)NCCCOC(C)C)c(=O)c3c2)c1 9%
CCC(=O)Nc1cccc(NC(=O)CSc2nnc(-c3ccc(NS(C)(=O)=O)cc3)n2C)c1 1.5%
CCOC(=O)CSc1nnc(CNC(=O)c2cccs2)n1-c1cc(OC)ccc1OC 9.1%
Cn1c(NC(=O)c2ccc3c(c2)OCO3)cc(=O)n(C)c1=O -1.2%
CCOC(=O)N1CCN(S(=O)(=O)c2ccc(C(=O)Nc3ccc(F)cc3F)cc2)CC1 17.4%
c1n[nH]c(NCc2ccc3c(c2)OCO3)n1 0.1%
O=C1NC(c2cc3c(cc2Cl)OCO3)Oc2ccccc21 (stereo not given) 6.8%
CC(=O)Nc1ccc(NS(=O)(=O)c2cc(C)sc2C)cc1 11.3%
COc1cc(OC)cc(C(=O)Nc2ncc3c(n2)CC(C)(C)CC3=O)c1 18.8%
CCCN1C2=C(C(=O)CCC2)C(c2ccc(O)c(Br)c2)C2=C1CCCC2=O -2.4%
Cc1ccc(C)n1-c1ccncc1 4.5%
CCOC(=O)c1cccc(NC(=O)C2CCCN(S(=O)(=O)c3cnc[nH]3)C2)c1 (stereo not given) 11.6%
O=C(NCCCCO)C(F)(F)C(F)(F)C(F)(F)C(=O)NCCCCO 13.3%
COc1cccc(NC(=O)Cn2cnc3sc(C)c(S(=O)(=O)N4CCN(C)CC4)c3c2=O)c1 11.9%
CCCCN=C(N)/C(C(=O)OCC)=C(\O)c1ccc(OC)cc1 7.4%
CC1CN(C(=O)CN2C(=O)NC(C)(c3ccccc3)C2=O)CC(C)O1 (stereo not given) 6.5%
COC(=O)NC1(C(F)(F)F)NC(=O)N(C2CCCCC2)C1=O (stereo not given) 9.8%
O=C(NCCN=C1NS(=O)(=O)c2ccccc21)c1ccc(S(=O)(=O)N2CCOCC2)cc1 11.1%
CCCC(NC(=O)c1ccccc1)c1nc2ccccc2n1Cc1ccc(C(=O)OC)o1 (stereo not given) 17.4%
O=S(=O)(NCc1cccnc1)c1ccc(Br)s1 10.6%
Cc1[nH]c2ccc(S(N)(=O)=O)cc2c1C 14.3%
COc1ccc(OC)c(NC(=O)CSc2nc3cccnc3n2C)c1 18.9%
COCc1[nH]nc2c1C(C1C=CCCC1)C(C#N)=C(N)O2 (stereo not given) -9.1%
O=C(Nc1c(C(=O)N2CCCCC2)cnn1-c1ccccc1)c1ccco1 -3.8%
CCOC(=O)CSc1nncc2ccc(OC)c(OC)c12 2%
COc1ccc(-c2nnn(Cc3nc(N)nc(N4CCCCC4)n3)n2)cc1 10.9%
Cc1ccc(-c2noc(CCC(N)=O)n2)cc1 19.8%
O=C(OCC(=O)N1CCCC1)c1ccco1 9.6%
CC1(C)CC(=O)C2=C(C1)NCN(CCCN1CCOCC1)C2 3.7%
COC(=O)[C@H](C)NC(=O)Nc1ccc(OC(F)(F)F)cc1 11.6%
O=C(CCn1c(=O)oc2ccccc21)Nc1ccon1 6.5%
CC(C)(C)OC(=O)c1c(N)n(CCCN2CCCC2=O)c2nc3ccccc3nc12 11.9%
O=P(c1cccs1)(c1cccs1)c1cccs1 22.9%
O=C1NC(c2ccncc2)Nc2sc3c(c21)CCCC3 (stereo not given) 8%
CCCCC(CC)C(=O)Nc1ccc(Cl)cn1 (stereo not given) -0.6%
O=C(O)c1cccc2c1C(=O)N(C1CCCCC1)C2 8.4%
COc1ccc(-c2nnc(SC(=O)N3c4ccccc4Sc4ccccc43)o2)cc1 9.5%
CC1(C)NC(=O)N(CCOc2cccc(Oc3ccccc3)c2)C1=O 21.8%
CCN(CC)S(=O)(=O)c1cc(C(=O)Nc2ccccn2)ccc1C -11.3%
C(=C\c1ccccc1)/CSc1nnc(-c2cccnc2)n1Cc1ccco1 11.5%
CCOC(=O)N1CCN(C(=O)c2nn(-c3ccc(C)cc3)c(=O)c3c2c2ccccc2n3C)CC1 20.4%
COc1ccc(N=Cc2c(O)[nH]c3ccccc23)cc1OC -16.7%
Cc1cccc(-n2c(N)c(C(=O)N3CCN(C)CC3)sc2=S)c1 8.2%
